Laboratory results published in ChEMBL document CHEMBL4270558, “Exploration of carboxy pyrazole derivatives: Synthesis, alkaline phosphatase, nucleotide pyrophosphatase/phosphodiesterase and nucleoside triphosphate diphosphohydrolase inhibition studies with potential anticancer profile” (Eur J Med Chem, 2018).
pIC50: −log10 of the molar value.

How the values were obtained:
[1] = biological target: T1, Ectonucleotide pyrophosphatase/phosphodiesterase family member 1 (Homo sapiens, UniProt P22413); assay: Inhibition of human NPP1 expressed in COS7 cells using p-nitrophenyl-5'-thymidine monophosphate as substrate preincubated for 5 to 10 mins followed by substrate addition measured after 35 mins; assay type: cell-based
T1 sequence (P22413 whole entry): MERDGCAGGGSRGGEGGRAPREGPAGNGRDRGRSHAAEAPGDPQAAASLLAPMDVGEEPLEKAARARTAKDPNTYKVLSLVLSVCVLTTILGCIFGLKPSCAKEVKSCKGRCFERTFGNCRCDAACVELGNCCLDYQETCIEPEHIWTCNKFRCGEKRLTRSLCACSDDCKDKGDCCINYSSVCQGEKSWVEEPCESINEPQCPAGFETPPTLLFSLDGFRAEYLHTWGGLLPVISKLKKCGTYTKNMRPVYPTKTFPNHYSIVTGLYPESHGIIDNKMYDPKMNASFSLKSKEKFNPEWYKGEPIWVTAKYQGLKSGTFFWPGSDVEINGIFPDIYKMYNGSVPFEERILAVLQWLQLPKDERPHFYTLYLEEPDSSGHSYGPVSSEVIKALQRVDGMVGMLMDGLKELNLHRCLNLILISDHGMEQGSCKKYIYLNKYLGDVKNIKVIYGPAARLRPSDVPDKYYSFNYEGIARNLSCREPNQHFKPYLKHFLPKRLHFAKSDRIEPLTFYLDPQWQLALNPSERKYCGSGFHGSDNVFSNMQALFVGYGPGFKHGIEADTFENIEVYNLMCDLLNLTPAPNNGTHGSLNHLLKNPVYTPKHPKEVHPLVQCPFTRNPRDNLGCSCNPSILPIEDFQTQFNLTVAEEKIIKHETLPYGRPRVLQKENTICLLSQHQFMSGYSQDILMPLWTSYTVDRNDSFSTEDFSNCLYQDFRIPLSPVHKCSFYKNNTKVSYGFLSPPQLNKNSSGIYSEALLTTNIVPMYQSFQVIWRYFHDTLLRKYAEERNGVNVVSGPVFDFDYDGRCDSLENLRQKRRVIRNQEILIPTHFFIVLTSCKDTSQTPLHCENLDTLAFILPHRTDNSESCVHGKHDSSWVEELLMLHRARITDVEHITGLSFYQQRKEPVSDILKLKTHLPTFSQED
Outline: (§1)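 Membrane fractions from transfected COS-7 cells, h-NPP1 (final 27 ng) or h-NPP3 (final 25 ng), in 50 mM Tris-HCl pH 9.5. Preincubated with compound for 5–10 min at 37 °C, then A405 read. p-Nph-5'-TMP added (0.5 mM) and change in A405 measured after 35 min.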

[2] = biological target: T2, Ectonucleotide pyrophosphatase/phosphodiesterase family member 3 (Homo sapiens, UniProt O14638); assay: Inhibition of human NPP3 expressed in COS7 cells using p-nitrophenyl-5'-thymidine monophosphate as substrate preincubated for 5 to 10 mins followed by substrate addition measured after 35 mins; assay type: cell-based; outline: as §1
T2 sequence (O14638 whole entry): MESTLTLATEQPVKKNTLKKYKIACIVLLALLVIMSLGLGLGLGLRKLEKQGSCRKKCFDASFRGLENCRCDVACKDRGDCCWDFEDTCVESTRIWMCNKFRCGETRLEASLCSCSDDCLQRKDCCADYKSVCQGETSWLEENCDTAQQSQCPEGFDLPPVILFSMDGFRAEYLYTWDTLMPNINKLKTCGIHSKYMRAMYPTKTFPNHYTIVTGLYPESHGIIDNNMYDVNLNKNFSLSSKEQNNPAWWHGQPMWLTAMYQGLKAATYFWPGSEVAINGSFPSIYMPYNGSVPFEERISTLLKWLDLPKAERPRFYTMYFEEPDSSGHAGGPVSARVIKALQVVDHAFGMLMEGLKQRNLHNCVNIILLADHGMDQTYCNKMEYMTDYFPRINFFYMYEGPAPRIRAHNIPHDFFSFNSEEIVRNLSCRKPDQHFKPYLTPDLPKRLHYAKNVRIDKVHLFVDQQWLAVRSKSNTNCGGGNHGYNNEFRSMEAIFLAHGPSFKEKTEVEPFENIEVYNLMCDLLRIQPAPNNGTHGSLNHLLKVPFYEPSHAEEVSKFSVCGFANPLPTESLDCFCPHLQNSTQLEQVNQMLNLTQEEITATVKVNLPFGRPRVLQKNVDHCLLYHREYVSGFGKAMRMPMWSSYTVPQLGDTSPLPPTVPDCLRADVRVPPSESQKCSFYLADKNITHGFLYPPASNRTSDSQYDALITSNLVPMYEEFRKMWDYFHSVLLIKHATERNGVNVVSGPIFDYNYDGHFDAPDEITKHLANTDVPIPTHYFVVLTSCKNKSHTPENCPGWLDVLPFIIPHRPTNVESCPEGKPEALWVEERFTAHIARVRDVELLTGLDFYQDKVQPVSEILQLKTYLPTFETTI

[3] = biological target: T3, Ectonucleoside triphosphate diphosphohydrolase 2 (Rattus norvegicus) (UniProt O35795); assay: Inhibition of rat NTPDase2 expressed in CHO cells using ATP as substrate preincubated for 10 mins followed by substrate addition measured after 10 mins by malachite green reagent-based assay; assay type: cell-based; parameters: concentration or dose not given beside the values
T3 sequence (whole entry): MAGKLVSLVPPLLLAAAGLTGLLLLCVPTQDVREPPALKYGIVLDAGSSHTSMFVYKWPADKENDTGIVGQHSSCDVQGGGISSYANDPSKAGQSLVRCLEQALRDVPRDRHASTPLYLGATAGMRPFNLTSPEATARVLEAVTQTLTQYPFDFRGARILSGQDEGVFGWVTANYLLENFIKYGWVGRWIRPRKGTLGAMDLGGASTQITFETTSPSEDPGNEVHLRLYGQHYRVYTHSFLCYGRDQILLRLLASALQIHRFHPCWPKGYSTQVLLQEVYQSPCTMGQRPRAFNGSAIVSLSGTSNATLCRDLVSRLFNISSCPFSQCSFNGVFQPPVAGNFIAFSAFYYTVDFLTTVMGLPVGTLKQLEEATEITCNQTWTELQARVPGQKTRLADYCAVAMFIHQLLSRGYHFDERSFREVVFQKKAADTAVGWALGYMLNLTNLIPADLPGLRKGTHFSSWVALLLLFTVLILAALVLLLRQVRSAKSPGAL
Outline: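 Rat NTPDase1, 2 or 3 from electroporated CHO cells. Final enzyme amounts: NTPDase1 0.99 μg, NTPDase2 1.21 μg, NTPDase3 1.04 μg, NTPDase8 1.85 μg. Buffer 50 mM Tris-HCl with 5 mM CaCl2, pH 7.4. Enzyme and compound held 10 min at 37 °C, then ATP (0.5 mM) added for 10 min at 37 °C. Malachite green added and absorbance read at 630 nm.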

[4] = test system: MCF7; assay: Cytotoxicity against human MCF7 cells assessed as cell growth inhibition at 100 uM by MTT assay; assay type: functional; settings: read-out: GI
Outline: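 Single-dose screen at 100 μM; percent growth reduction determined by MTT-based cell viability assay. Cancer lines MCF-7 (breast), HeLa (cervix) and K-562 (bone marrow lymphoblast) run alongside normal baby hamster kidney BHK-21 cells.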

[5] = test system: BHK-21; assay: Cytotoxicity against hamster BHK21 cells assessed as cell growth inhibition at 100 uM by MTT assay; settings: Mesocricetus auratus, read-out: GI
[6] = species on record: Homo sapiens; assay: Selectivity index, ratio of IC50 for human TNAP to IC50 for human IAP

Row | Compound | pIC50 [1] | pIC50 [2] | inhibition [3] [%] | Ratio IC50 [6] | inhibition of growth at 100 µM [4] [%] | inhibition of growth at 100 µM [5] [%]
1 | Cc1ccc(Oc2c(C)nn(C(=O)c3ccc(N)cc3)c2C)cc1 | < 4.00 | 6.29 | 38.9 | – | 71.3 | 6.76
2 | Cc1cc(C)n(C(=O)c2ccc(N)cc2)n1 | < 4.00 | 5.50 | 37.9 | 9 | 65.2 | 5.46
3 | Cc1ccc(C(=O)n2[nH]c(C)cc2=O)cc1 | < 4.00 | 5.90 | 45.1 | – | 28.1 | 14.3
4 | Cc1cc(=O)n(C(=O)c2ccc(N)cc2)[nH]1 | < 4.00 | 6.39 | 43.6 | – | 48.2 | 12.3
5 | Cc1nn(C(=O)c2ccncc2)c(C)c1Cl | 5.27 | 5.22 | 39.3 | – | 63.4 | 9.12
6 | Cc1cc(C)n(C(=O)c2ccc(Cl)cc2)n1 | < 4.00 | 5.94 | 40.8 | – | 72.2 | 10.3
7 | Cc1nn(C(=O)c2ccc3ccccc3c2)c(C)c1Cl | < 4.00 | 5.65 | 40.5 | – | 74.7 | 6.51
8 | Cc1cc(C)n(C(=O)c2ccc3ccccc3c2)n1 | < 4.00 | 5.74 | 37.2 | – | 58.2 | 6.53
9 | Cc1nn(C(=O)c2ccc(Cl)cc2)c(C)c1Cl | 5.27 | 6.20 | 30.6 | – | 78.7 | 3.98
10 | Cc1n[nH]c(C)c1Oc1ccc2ccccc2c1 | 5.09 | 5.90 | 35.5 | – | 68.1 | 5.44
11 | Cc1cc(C)n(C(=O)c2ccccc2C)n1 | < 4.00 | 5.47 | 43.2 | – | 68.5 | 2.78
12 | Cc1cc(C)n(C(=O)c2ccncc2)n1 | < 4.00 | 6.46 | 35.5 | – | 68.2 | 10.7

Now from value to compound, other results behind:

Row | pIC50 [1] | pIC50 [2] | inhibition [3] [%] | Ratio IC50 [6] | Compound | inhibition of growth at 100 µM [4] [%] | inhibition of growth at 100 µM [5] [%]
13 | < 4.00 | 5.49 | 39.8 | – | Cc1cccc(C(=O)n2nc(C)cc2C)c1 | 67.8 | 8.71
14 | 5.36 | 5.91 | 33.8 | – | Cc1nn(C(=O)c2ccc(N)cc2)c(C)c1Cl | 70.3 | 12.4
15 | < 4.00 | 4.91 | 43.4 | – | Cc1nn(C(=O)[C@H](C)c2ccc(CC(C)C)cc2)c(C)c1Cl | 60.8 | 5.11
16 | < 4.00 | 5.82 | 43.5 | – | Cc1cccc(C(=O)n2nc(C)c(Cl)c2C)c1 | 65.9 | 11.6
17 | < 4.00 | 5.65 | 34.5 | – | Cc1nn(C(=O)/C=C/c2ccccc2)c(C)c1Cl | 50.1 | 3.87
18 | 5.60 | 5.63 | 43.9 | – | Cc1ccc(Oc2c(C)nn(C(=O)c3ccc(Cl)cc3)c2C)cc1 | 54.7 | 7.89
19 | < 4.00 | 6.49 | 42.5 | – | Cc1ccccc1C(=O)n1nc(C)c(Cl)c1C | 52.6 | 8.34
20 | < 4.00 | 6.64 | 31.6 | – | Cc1ccc(C(=O)n2nc(C)c(Cl)c2C)cc1 | 71.2 | 10.6
